Experimental data as given in ChEMBL document CHEMBL4033799, “Stable and Long-Lasting, Novel Bicyclic Peptide Plasma Kallikrein Inhibitors for the Treatment of Diabetic Macular Edema” (J Med Chem, 2018).
pKi: −log10 of the molar value.

What was measured:
[1] = target: T1, Kallikrein-13 (Homo sapiens, UniProt Q9UKR3); assay: Inhibition of recombinant human C-terminal polyHis-tagged KLK13 (1 to 262 residues) expressed in HEK293 cells using fluorogenic Boc-VPR-AMC peptide as substrate by fluorescence based assay
T1 sequence (Q9UKR3 whole entry): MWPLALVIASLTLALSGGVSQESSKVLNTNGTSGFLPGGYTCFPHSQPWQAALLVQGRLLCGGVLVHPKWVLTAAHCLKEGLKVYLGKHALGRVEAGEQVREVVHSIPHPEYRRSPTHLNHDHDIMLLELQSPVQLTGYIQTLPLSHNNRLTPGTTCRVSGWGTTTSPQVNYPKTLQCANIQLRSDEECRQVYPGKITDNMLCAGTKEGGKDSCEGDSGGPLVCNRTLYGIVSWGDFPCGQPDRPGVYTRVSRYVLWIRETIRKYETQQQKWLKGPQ
Summary of the method: (§1)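 Panel of human serine proteases. Substrates and assay conditions followed each supplier's recommendations. Peptides were first screened at 50 μM. Where inhibition was detectable, hydrolytic activity was measured across a range of peptide concentrations. Ki was obtained by fitting to the tight-binding inhibitor rate equation.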

[2] = Inhibition of rabbit plasma kallikrein using fluorogenic H-Pro-Phe-Arg-AMC peptide as substrate preincubated for 15 mins followed by substrate addition measured by fluorescence-based assay; set-up: species or system Oryctolagus cuniculus; settings: read-out: Ki(app)
Summary of the method: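 Assays ran at 25 °C in 50 mM Tris-HCl, 250 mM NaCl, 1.5 μM BSA, pH 7.5. PKal (nominal 1–2 nM) was preincubated 15 min with serially diluted peptide. […] Human PKal was purified from plasma; rat PKal was made in-house or bought; other species were purified in-house from kaolin-activated plasma.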

[3] = target: T2, Kallikrein-2 (Homo sapiens, UniProt P20151); assay: Inhibition of recombinant human C-terminal 10His-tagged KLK2 (1 to 261 residues) expressed in mouse NS0 cells using fluorogenic PFR-AMC peptide as substrate after 5 mins by fluorescence based assay
T2 sequence (P20151 whole entry): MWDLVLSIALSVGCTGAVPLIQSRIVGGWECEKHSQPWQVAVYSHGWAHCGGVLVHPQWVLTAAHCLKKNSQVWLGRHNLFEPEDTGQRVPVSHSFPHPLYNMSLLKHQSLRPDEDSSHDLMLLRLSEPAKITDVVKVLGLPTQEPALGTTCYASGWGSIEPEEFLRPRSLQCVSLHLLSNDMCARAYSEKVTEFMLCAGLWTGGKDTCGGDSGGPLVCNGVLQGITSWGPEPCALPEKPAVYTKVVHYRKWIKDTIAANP
Summary of the method: (§2)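 Human serine proteases were assayed with substrates and conditions set by each supplier's recommendations. Peptides were first screened at 50 μM. Where inhibition was detected, Ki was determined from activity across peptide concentrations using a tight-binding rate equation.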

[4] = Inhibition of cynomolgus monkey plasma kallikrein using fluorogenic H-Pro-Phe-Arg-AMC peptide as substrate preincubated for 15 mins followed by substrate addition measured by fluorescence-based assay; settings: read-out: Ki(app)
[5] = target: Vitamin K-dependent protein C (Homo sapiens, UniProt P04070); assay: Inhibition of human activated protein C by fluorescence based assay; summary of the method: as §2
Vitamin K-dependent protein C, sequence (P04070 43-197 limits assumed): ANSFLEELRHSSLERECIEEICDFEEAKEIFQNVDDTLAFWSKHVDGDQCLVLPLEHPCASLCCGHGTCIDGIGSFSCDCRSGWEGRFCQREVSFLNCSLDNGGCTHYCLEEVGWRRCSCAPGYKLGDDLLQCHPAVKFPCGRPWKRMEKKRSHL
Vitamin K-dependent protein C, sequence (P04070 212-461 limits assumed): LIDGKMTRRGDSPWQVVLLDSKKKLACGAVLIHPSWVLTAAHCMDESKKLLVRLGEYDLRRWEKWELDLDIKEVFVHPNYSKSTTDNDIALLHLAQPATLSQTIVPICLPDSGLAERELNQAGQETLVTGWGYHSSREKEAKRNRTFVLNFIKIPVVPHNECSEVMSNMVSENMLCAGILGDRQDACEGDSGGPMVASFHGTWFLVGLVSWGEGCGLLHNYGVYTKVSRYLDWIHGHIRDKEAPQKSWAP

[6] = target: T3, Coagulation factor VII (Homo sapiens, UniProt P08709); assay: Inhibition of human factor 7a using fluorogenic peptide as substrate by fluorescence based assay; summary of the method: as §2
T3 sequence (P08709 whole entry): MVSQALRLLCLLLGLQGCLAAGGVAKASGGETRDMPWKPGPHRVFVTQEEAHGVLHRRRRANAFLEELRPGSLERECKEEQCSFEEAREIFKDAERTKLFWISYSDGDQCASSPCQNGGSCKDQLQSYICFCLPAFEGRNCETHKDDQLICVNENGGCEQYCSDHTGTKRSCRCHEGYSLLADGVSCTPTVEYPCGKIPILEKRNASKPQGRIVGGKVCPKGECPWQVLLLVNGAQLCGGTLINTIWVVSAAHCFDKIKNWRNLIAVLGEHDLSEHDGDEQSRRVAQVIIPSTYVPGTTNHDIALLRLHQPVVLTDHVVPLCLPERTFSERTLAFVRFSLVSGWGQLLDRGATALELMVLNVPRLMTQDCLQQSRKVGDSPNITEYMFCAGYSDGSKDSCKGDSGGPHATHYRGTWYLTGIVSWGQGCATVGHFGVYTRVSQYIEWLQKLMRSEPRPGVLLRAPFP

[7] = target: T4, Suppressor of tumorigenicity 14 protein (Homo sapiens, UniProt Q9Y5Y6); assay: Inhibition of recombinant human N-terminal 6His-tagged matriptase catalytic domain (596 to 855 residues) expressed in Escherichia coli using fluorogenic Boc-QAR-AMC peptide as substrate after 5 mins by fluorescence based assay; summary of the method: as §1
T4 sequence (Q9Y5Y6 whole entry): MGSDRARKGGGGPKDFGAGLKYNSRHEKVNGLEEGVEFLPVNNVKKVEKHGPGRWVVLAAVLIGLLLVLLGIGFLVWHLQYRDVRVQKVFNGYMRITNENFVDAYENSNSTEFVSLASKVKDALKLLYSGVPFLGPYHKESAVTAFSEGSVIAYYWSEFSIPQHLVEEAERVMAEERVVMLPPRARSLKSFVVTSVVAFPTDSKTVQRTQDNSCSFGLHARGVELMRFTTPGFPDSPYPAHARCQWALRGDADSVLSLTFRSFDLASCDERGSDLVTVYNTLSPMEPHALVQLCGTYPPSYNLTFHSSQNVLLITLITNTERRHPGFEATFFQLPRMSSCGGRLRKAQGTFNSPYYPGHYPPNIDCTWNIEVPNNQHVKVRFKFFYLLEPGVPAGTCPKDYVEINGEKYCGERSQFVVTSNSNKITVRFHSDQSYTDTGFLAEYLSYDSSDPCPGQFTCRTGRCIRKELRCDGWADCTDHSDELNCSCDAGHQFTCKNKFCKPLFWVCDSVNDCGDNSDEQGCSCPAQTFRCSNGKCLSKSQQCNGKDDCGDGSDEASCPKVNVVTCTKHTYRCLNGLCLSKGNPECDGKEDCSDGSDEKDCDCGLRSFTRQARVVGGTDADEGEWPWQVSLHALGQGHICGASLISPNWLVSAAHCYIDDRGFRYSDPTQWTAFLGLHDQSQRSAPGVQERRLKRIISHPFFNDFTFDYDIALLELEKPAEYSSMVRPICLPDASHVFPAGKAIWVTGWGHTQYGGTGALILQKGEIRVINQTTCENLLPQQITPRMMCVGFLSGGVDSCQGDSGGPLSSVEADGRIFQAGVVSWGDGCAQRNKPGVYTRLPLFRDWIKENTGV

[8] = target: Plasminogen (Homo sapiens, UniProt P00747); assay: Inhibition of recombinant human plasmin using fluorogenic D-AFK-ANSNH-iC4H9.2HBr peptide as substrate by fluorescence based assay; summary of the method: as §1
Plasminogen, sequence (P00747 97-580 limits assumed): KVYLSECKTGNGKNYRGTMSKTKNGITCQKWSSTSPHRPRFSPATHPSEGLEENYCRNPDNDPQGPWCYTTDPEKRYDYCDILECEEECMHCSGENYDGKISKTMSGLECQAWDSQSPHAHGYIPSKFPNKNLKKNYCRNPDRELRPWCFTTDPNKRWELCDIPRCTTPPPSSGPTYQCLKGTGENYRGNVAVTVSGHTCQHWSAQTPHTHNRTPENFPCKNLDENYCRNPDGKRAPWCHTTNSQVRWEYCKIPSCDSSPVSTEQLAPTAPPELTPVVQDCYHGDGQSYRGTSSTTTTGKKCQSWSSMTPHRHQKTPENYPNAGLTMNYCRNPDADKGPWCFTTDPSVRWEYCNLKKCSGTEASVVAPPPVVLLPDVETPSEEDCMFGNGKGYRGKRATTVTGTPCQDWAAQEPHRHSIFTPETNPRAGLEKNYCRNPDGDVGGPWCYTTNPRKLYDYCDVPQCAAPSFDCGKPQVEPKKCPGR
Plasminogen, sequence (P00747 581-810 limits assumed): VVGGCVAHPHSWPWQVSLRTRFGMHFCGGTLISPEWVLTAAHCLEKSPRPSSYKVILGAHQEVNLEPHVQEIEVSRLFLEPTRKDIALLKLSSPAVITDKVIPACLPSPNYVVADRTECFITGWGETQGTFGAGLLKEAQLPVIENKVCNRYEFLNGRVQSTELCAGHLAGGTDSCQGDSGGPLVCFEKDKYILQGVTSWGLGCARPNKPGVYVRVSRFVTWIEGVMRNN

[9] = target: Granzyme B (Homo sapiens, UniProt P10144); assay: Inhibition of recombinant human Granzyme B (21 to 247 residues) using […] Ac-IEPD-pNA peptide as substrate […]; summary of the method: as §1
Granzyme B, sequence (P10144 whole entry, the tested form may be a part): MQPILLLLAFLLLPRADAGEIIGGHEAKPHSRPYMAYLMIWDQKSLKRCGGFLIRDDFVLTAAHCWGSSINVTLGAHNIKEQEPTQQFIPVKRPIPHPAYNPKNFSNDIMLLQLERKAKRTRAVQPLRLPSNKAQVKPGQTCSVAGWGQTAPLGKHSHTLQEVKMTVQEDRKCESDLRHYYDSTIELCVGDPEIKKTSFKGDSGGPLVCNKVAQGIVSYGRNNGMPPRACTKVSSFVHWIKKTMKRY

For CC(=O)N[C@H]1CSCc2cc3cc(c2)CSC[C@H](NC(=O)[C@H](CCCCNC(=N)N)NC(=O)[C@H](Cc2ccc(O)cc2)NC(=O)[C@@H]2CCN2C(=O)[C@H](Cc2ccccc2)NC(=O)[C@H](CO)NC1=O)C(=O)N[C@@H](C)CN[C@@H](Cc1cnc[nH]1)C(=O)N[C@@H](CCC(N)=O)C(=O)N[C@@H](CC(=O)O)C(=O)N[C@@H](CC(C)C)C(=O)N[C@H](C(=O)O)CSC3, the pKi ([1]; hek293) was < 4.30, the pKi [2] was 5.47 and the pKi [3] was 5.00. For the same molecule, the pKi [4] was 8.57, the pKi [5] was < 4.30 and the pKi [6] was < 4.30. The pKi [7] was 4.30, the pKi [8] was < 4.30 and the pKi [9] was < 4.30.
Molecule CC[C@H](C)[C@@H]1NC(=O)[C@H](CC(=O)O)NC(=O)[C@@H]2CCCN2C(=O)[C@H](Cc2ccc(O)cc2)NC(=O)[C@H](Cc2ccc(O)cc2)NC(=O)[C@H](C(C)C)NC(=O)[C@@H]2CSCc3cc(cc(c3)CSC[C@@H](C(=O)N[C@@H](C)C(=O)N(C)CC(=O)N(C)CC(=O)N(C)CC(=O)N[C@H](CCCNC(=N)N)C(=O)N[C@H](CCCNC(=N)N)C(=O)O)NC1=O)CSC[C@H](NC(C)=O)C(=O)N[C@@H](CO)C(=O)N[C@@H](Cc1ccccc1)C(=O)N1CCC1C(=O)N[C@@H](Cc1ccc(O)cc1)C(=O)N[C@@H](CCCCNC(=N)N)C(=O)N2 (some centres not stated) has a pKi [1] of 6.09, a pKi [2] of 5.58 and a pKi [3] of 5.00. The pKi [4] was 9.07, the pKi [5] was < 4.30 and the pKi [6] was < 4.30. For the same molecule, the pKi [7] was 4.82, the pKi [8] was < 4.30 and the pKi [9] was < 4.30.
With CC(=O)N[C@H]1CSCc2cc3cc(c2)CSC[C@H](C(=O)N[C@@H](C)C(=O)N(C)CC(=O)N(C)CC(=O)N(C)CC(=O)N[C@H](CCCNC(=N)N)C(=O)N[C@H](CCCNC(=N)N)C(=O)O)NC(=O)[C@H](CC(C)C)NC(=O)[C@@H]2CCCN2C(=O)[C@H](C)NC(=O)[C@H](CC(=O)O)NC(=O)[C@H](Cc2c[nH]c4ccccc24)NC(=O)[C@@H]2CCCN2C(=O)[C@H](CSC3)NC(=O)[C@H](Cc2c[nH]c3ccccc23)NC(=O)[C@@H]2CCCN2C(=O)[C@H](CC(N)=O)NC(=O)[C@H](Cc2c[nH]c3ccccc23)NC(=O)[C@H]([C@@H](C)O)NC(=O)[C@H](CC(N)=O)NC1=O the pKi ([1]; hek293) was < 4.30, the pKi [2] was 5.84 and the pKi [3] was < 4.30. The pKi [4] was 8.51, the pKi [5] was < 4.30 and the pKi [6] was < 4.30. For the same molecule, the pKi [7] was 4.40, the pKi [8] was < 4.30 and the pKi [9] was < 4.30.
